# From PMC3481142 (Cell Death & Disease, 2012)
# Square brackets hold non-standard residues; d marks the D form. Peptide text beside a SMILES is read from it.
# Columns and labels:
# Saos-2 cells = experiment: cytochrome c release, immunolocalization; assay type: cell-based; details: 10 µM, 24 h
# [1] = system: Cyt c release in MDA-MB-468 cells; experiment: Cyt c release from mitochondria; assay type: cell-based, human; details: 48 h; doxorubicin 5 μM
# In short: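 MDA-MB-468 cells were grown as a monolayer in Leibovitz's L-15 with 10% FBS at 37 °C without CO2, then seeded at 125 000 cells/ml. They were exposed to the test compounds for 48 h at the indicated concentrations. Cytochrome c release was quantified with a flow-cytometric cytochrome c release kit per the manufacturer's protocol, and cells were analysed on a flow cytometer.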
# MDA-MB-231 cell line = experiment: cell viability IC50 determination; assay type: cell-based; details: Homo sapiens, MDA-MB-231, read-out: IC50 (MDA-MB-231)
# [2] = patients with advance solid tumors; cited from earlier work
# [3] = system: Bcl-2 family proteins, IAPs and caspases in MDA-MB-468 cells; experiment: western blots of apoptosis-related proteins and caspases; assay type: cell-based, human; details: 72 h
# In short: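 MDA-MB-468 cells were treated for 72 h with TAT-NBI1, erlotinib or both at the indicated μM concentrations. Whole-cell extracts were made in 25 mM Tris-HCl pH 7.4, 1 mM EDTA, 1 mM EGTA and 1% SDS with protease and phosphatase inhibitors, and protein was quantified by BCA. Lysates were run on SDS-PAGE, transferred to nitrocellulose and immunoblotted.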
# SKBr3 cells = experiment: MTT and trypan blue cell viability assays; assay type: cell-based, human
# [4] = solubility in culture medium; assay type: physicochemical
# [5] = system: caspase-3/7 activity in MDA-MB-468 cells; experiment: caspase activation assay in cellular extracts; assay type: cell-based, human
# In short: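 MDA-MB-468 cells were cultured in L-15 with 10% FBS at 37 °C without CO2 and seeded at 125 000 cells/ml. They received TAT-NBI1/erlotinib co-treatment at the indicated μM concentrations, with or without necrostatin-1, for 48 h. Caspase-3/7 activity was then measured in cellular extracts.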
# [6] = system: caspase-3/7 activity in MDA-MB-231 cells; experiment: caspase activation assay in cellular extracts; assay type: cell-based
# In short: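 MDA-MB-231 cells were grown in Leibovitz's L-15 with 10% FBS at 37 °C without CO2. Cells were co-treated with TAT-NBI1/erlotinib at the indicated μM concentrations, with or without necrostatin-1 (100 μM). Etoposide (25 μM) ± necrostatin-1 served as reference. Caspase-3/7 activation was measured in cellular extracts.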
compound,measurement,setting,value
CC[C@@H](C)[C@@H](NC(=O)[C@@H](Cc1c[nH]c2ccccc12)NC(=O)[C@@H](CCCNC(=N)N)NC(=O)[C@H](CCC(N)=O)NC(=O)[C@@H]1CCCN1C(=O)[C@H](CCCNC(=N)N)NC(=O)[C@H](CCCNC(=N)N)NC(=O)[C@H](CCCNC(=N)N)NC(=O)[C@H](CCC(N)=O)NC(=O)[C@H](CCCNC(=N)N)NC(=O)[C@H](CCCNC(=N)N)NC(=O)[C@H](CCCCN)NC(=O)[C@H](CCCCN)NC(=O)[C@H](CCCNC(=N)N)NC(=O)CN)C(=O)N[C@H](CCSC)C(=O)N[C@H](Cc1ccc(O)cc1)C(=O)N[C@H](Cc1ccccc1)C(N)=O [TAT-NBI1] (H-GRKKRRQRRRPQ[dR][dW][dI][dM][dY][dF]-NH2; N-terminus and C-terminus assumed),mechanism of cell death followed by cytochrome c release to the cytosol,Saos-2 cells,"induced cell death by intrinsic, mitochondrial-mediated, apoptosis"
COc1cccc2c1C(=O)c1c(O)c3c(c(O)c1C2=O)C[C@@](O)(C(=O)CO)C[C@@H]3O[C@H]1C[C@H](N)[C@H](O)[C@H](C)O1 [doxorubicin],Cyt c release to the cytoplasm,[1],Cyt c release to the cytoplasm
C#Cc1cccc(Nc2ncnc3cc(OCCOC)c(OCCOC)cc23)c1 [erlotinib],IC50,MDA-MB-231 cell line,> 20 µM
same,plasma concentration at the steady state,[2],~5 µM
same,Bim expression,[3],upregulated
same,change of lethal dose of erlotinib in the presence of TAT-NBI1,SKBr3 cells,twofold lower
same,solubility,[4],≤ 20 µM
"CN1C(=O)C(Cc2c[nH]c3ccccc23)NC1=S (stereo not drawn) [nec-1, necrostatin-1]",effect on TAT-NBI1/erlotinib-induced caspase activation,[5],inhibited
same,effect on TAT-NBI1/erlotinib-induced caspase activation,[6],inhibited
